From ChEMBL document CHEMBL3804768, “Structure-Activity Relationship Studies of Mitogen Activated Protein Kinase Interacting Kinase (MNK) 1 and 2 and BCR-ABL1 Inhibitors Targeting Chronic Myeloid Leukemic Cells” (J Med Chem, 2016)
Converted amounts (≈) assume the structure as drawn.

Experiments:
[1] = biological target: Bcr/Abl fusion protein (Homo sapiens, UniProt P00519); test: Inhibition of BCR fused full length human recombinant N-terminal His-tagged ABL (2 to 1130 residues) expressed in baculovirus expression system using FL-peptide 2 substrate preincubated for 10 mins followed by substrate addition measured after 60 mins by mobility shift assay
[2] = biological target: MAP kinase-interacting serine/threonine-protein kinase 1 (Homo sapiens, UniProt Q9BUB5); test: Inhibition of N-terminal GST-tagged MNK1 kinase domain (37 to 341 residues) (unknown origin) expressed in Escherichia coli BL21(DE3) cells using JH3 peptide substrate preincubated for 10 mins followed by substrate addition measured after 60 mins by mobility shift assay
[3] = biological target: MAP kinase-interacting serine/threonine-protein kinase 2 (Homo sapiens, UniProt Q9HBH9); test: Inhibition of N-terminal GST-tagged MNK2 kinase domain (72 to 385 residues) (unknown origin) expressed in Escherichia coli BL21(DE3) cells using JH3 peptide substrate preincubated for 10 mins followed by substrate addition measured after 60 mins by mobility shift assay
[4] = biological target: MAP kinase-interacting serine/threonine-protein kinase 1/2 (Homo sapiens, UniProt Q9HBH9+Q9BUB5); test: Inhibition of MNK1/MNK2 in human HeLa cells assessed as reduction in phosphorylation of eIF4E at Ser209 after 2 hrs by AlphaScreen SureFire assay; assay type: cell-based
Summary of the method: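 HeLa cells were grown in DMEM with 10% FBS and penicillin/streptomycin, seeded at 30,000 per well and left 24 h. They were then exposed to serially diluted compound in serum-free DMEM for 2 h at 37 °C and lysed with shaking for 20 min. Phospho-eIF4E Ser209 was read by AlphaScreen SureFire with 2 h acceptor and 2 h donor steps at room temperature. Dose response was run in triplicate.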

[5] = system: K562; test: Antiproliferative activity against human K562 cells over expressing eIF4E after 48 hrs by Cell-Titer-Glo luminescent cell viability assay; assay type: functional; conditions: K562, 48 h
Summary of the method: (§1)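 Cells seeded at 5000 per well in growth medium, exposed to serial doses from 0.003 μM to 50 μM for 48 h at 37 °C, 5% CO2. Viability was read by CellTiter-Glo luminescence and GI50 taken from the dose-response curve. Dose response was run in triplicate and the curve repeated twice. K562 eIF4E-overexpressing cells were cultured in RPMI with 10% FBS.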

[6] = biological target: Tyrosine-protein kinase ABL1 (Homo sapiens, UniProt P00519, T315I); test: Inhibition of full length human recombinant N-terminal His-tagged ABL (2 to 1130 residues) T315I mutant expressed in baculovirus expression system using FL-peptide 2 substrate preincubated for 10 mins followed by substrate addition measured after 60 mins by mobility shift assay
Summary of the method: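 Buffer is 100 mM HEPES pH 7.5, 10 mM MgCl2, 0.004% Tween 20, 1 mM DTT, 0.003% Brij L23. Enzyme and compound sit 10 min before ATP/substrate is added. The reaction runs 60 min at room temperature, is stopped with 10 mM EDTA, and is read by mobility shift.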

[7] = Antiproliferative activity against human JURL-MK1 cells after 48 hrs by Cell-Titer-Glo luminescent cell viability assay; assay type: functional; conditions: JURL-MK1, 48 h
[8] = Antiproliferative activity against human EM2 cells after 48 hrs by Cell-Titer-Glo luminescent cell viability assay; assay type: functional; conditions: EM-2, 48 h; summary of the method: as §1
[9] = system: K562; test: Antiproliferative activity against human K562 cells after 48 hrs by Cell-Titer-Glo luminescent cell viability assay; assay type: functional; conditions: K562, 48 h; summary of the method: as §1
[10] = system: K562; test: Antitumor activity against human K562 cells over expressing eIF4E xenografted in NOD-SCID mouse assessed as tumor growth inhibition at 200 mg/kg, po qd administered through oral gavage for 14 days relative to control; assay type: functional; conditions: 336 h, read-out: TGI
Summary of the method: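 Female SCID mice, 7-10 weeks old, received 1 x 10^7 K562 eIF4E-overexpressing cells subcutaneously. At tumor volumes of 75-245 mm³ (w²×l/2) mice were randomized and gavaged once daily for 14 days at 10 mL/kg.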

[11] = Antiproliferative activity against human KCL22 cells after 48 hrs by Cell-Titer-Glo luminescent cell viability assay; assay type: functional; conditions: KCL-22, 48 h
[12] = Antiproliferative activity against human BV173 cells after 48 hrs by Cell-Titer-Glo luminescent cell viability assay; assay type: functional; conditions: BV-173, 48 h; summary of the method: as §1
[13] = biological target: Cytochrome P450 2D6 (Homo sapiens, UniProt P10635); test: Inhibition of CYP2D6 (unknown origin); assay type: ADME
[14] = biological target: Cytochrome P450 3A4 (Homo sapiens, UniProt P08684); test: Inhibition of CYP3A4 (unknown origin); assay type: ADME
[15] = Thermodynamic solubility in pH 4 pION buffer at 500 uM incubated for 18 hrs by UV-spectrophotometry; assay type: physicochemical; conditions: read-out: Therm_solubility
[16] = Permeability of compound by PAMPA; assay type: ADME; conditions: read-out: permeability
[17] = Thermodynamic solubility in pH 7 pION buffer at 500 uM incubated for 18 hrs by UV-spectrophotometry; assay type: physicochemical; conditions: read-out: Therm_solubility

Sequence of Cytochrome P450 3A4 (P08684 whole entry): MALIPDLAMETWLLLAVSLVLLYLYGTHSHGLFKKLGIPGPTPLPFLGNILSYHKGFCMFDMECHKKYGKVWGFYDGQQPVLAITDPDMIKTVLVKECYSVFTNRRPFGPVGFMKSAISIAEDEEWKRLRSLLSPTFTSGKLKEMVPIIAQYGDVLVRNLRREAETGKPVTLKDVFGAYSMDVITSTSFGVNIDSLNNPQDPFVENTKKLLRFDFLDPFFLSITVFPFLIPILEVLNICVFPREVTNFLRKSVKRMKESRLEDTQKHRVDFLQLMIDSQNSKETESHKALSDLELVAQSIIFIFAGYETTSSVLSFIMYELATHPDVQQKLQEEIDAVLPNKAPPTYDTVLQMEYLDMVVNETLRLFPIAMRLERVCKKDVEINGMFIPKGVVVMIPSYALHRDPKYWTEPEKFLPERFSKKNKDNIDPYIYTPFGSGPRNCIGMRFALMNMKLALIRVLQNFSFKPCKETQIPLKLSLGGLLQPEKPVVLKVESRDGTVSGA
Sequence of Cytochrome P450 2D6 (P10635 whole entry): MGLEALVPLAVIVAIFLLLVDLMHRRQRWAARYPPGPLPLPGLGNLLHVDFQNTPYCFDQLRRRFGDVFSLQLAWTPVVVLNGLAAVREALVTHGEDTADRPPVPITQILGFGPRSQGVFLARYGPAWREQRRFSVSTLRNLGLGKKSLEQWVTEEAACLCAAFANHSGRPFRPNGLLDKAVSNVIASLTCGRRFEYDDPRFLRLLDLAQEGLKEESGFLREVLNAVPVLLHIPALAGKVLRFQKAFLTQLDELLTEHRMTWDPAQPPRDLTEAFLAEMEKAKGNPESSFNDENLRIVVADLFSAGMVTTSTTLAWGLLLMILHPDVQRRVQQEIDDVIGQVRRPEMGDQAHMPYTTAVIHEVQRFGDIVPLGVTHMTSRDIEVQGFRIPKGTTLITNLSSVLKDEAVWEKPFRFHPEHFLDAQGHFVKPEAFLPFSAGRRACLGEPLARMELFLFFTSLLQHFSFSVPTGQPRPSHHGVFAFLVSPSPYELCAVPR
Sequence of MAP kinase-interacting serine/threonine-protein kinase 2 (Q9HBH9 whole entry, the tested form may be a part): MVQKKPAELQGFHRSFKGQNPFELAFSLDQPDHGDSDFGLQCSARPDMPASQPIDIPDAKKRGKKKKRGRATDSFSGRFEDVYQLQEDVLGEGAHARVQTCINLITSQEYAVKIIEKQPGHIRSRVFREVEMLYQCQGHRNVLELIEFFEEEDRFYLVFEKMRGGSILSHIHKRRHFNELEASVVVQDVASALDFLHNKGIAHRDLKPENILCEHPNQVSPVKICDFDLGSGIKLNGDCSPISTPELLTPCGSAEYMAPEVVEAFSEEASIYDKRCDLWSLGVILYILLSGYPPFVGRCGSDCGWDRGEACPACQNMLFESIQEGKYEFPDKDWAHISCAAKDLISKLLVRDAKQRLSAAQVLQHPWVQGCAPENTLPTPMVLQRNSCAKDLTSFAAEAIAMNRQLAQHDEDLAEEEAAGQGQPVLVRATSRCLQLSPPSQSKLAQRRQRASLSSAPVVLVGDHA
Sequence of MAP kinase-interacting serine/threonine-protein kinase 1 (Q9BUB5 whole entry, the tested form may be a part): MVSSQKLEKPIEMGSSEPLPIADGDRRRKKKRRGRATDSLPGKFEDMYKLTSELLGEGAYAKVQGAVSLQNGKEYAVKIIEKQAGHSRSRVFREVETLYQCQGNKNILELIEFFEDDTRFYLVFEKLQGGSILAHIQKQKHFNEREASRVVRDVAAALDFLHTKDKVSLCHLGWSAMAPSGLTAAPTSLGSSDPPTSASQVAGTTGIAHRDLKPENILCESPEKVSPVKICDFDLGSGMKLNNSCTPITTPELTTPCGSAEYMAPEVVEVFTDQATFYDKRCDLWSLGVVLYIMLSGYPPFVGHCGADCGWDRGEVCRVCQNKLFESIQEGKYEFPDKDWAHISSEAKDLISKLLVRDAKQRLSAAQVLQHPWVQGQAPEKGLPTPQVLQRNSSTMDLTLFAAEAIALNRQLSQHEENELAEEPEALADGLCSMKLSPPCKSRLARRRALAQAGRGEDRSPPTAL

IC50 [1] [nM]	IC50 [2] [nM]	IC50 [3] [nM]	Compound	IC50 [4] [nM]	GI50 [5] [nM]	other results
> 10000	4510	82	CCC1CCN(Cc2ccc(NC(=O)COc3ccc(-c4cccnc4)cc3)cc2C(F)(F)F)CC1	–	–	–
> 10000	> 10000	> 10000	CCN1CCN(Cc2ccc(NC(=O)C(C)Oc3ccc(-c4cccnc4)cc3)cc2C(F)(F)F)CC1 (configuration not stated)	–	–	–
> 10000	> 10000	> 10000	CCN1CCC(Cc2ccc(NC(=O)COc3ccc(-c4cccnc4)cc3)cc2C(F)(F)F)CC1	–	–	–
> 10000	> 10000	6860	CCN1CCN(Cc2ccc(NC(=O)COc3ccc(-c4ccc(C(=O)NC)nc4)cc3)cc2C(F)(F)F)CC1	–	–	–
> 10000	350	12	O=C(COc1ccc(-c2cccnc2)cc1)Nc1ccc(CN2CCNCC2)c(C(F)(F)F)c1	–	–	–
–	–	–	Cc1ccc(NC(=O)c2ccc(CN3CCN(C)CC3)cc2)cc1Nc1nccc(-c2cccnc2)n1 [IMATINIB]	–	–	GI50 [7]: 60 nM; GI50 [8]: 260 nM; GI50 [9]: 200 nM; inhibition in vivo at 200 mg/kg [10]: 57%; GI50 [11]: 430 nM; GI50 [12]: 100 nM
> 10000	> 10000	1910	CCN1CCN(Cc2ccc(NC(=O)COc3ccc(-c4ccncc4)cc3)cc2C(F)(F)F)CC1	–	–	–
> 10000	3690	22	CCN1CCN(Cc2ccc(NC(=O)Cc3ccc(Oc4cc(NC)ncn4)cc3)cc2C(F)(F)F)CC1	–	–	–
> 10000	> 10000	130	CCN1CCN(Cc2ccc(NC(=O)COc3ccc(-c4cccnc4)cc3)cc2C2CC2)CC1	–	–	–
> 10000	350	11	CCN1CCN(Cc2ccc(NC(=O)CNc3ccc(-c4cccnc4)cc3)cc2C(F)(F)F)CC1	–	–	–
> 10000	> 10000	> 10000	CCN1CCN(Cc2ccc(NC(=O)COc3ccc(-c4ccccn4)cc3)cc2C(F)(F)F)CC1	–	–	–
> 10000	> 10000	760	CCN1CCN(Cc2ccc(CC(=O)Nc3ccc(Oc4cc(NC)ncn4)cc3)cc2C(F)(F)F)CC1	–	–	–
3880	540	10	CCN1CCN(Cc2ccc(NC(=O)Cc3ccc(Oc4ccncc4)cc3)cc2C(F)(F)F)CC1	–	–	–
> 10000	570	14	CCN1CCN(Cc2ccc(NC(=O)COc3ccc(-c4cccnc4)cc3)cc2C(F)(F)F)CC1	98	> 10000	–
580	370	8	CCN1CCN(Cc2ccc(NC(=O)Cc3ccc(Oc4ccnc(NC)c4)cc3)cc2C(F)(F)F)CC1	–	–	–

Compound	IC50 [1] [nM]	IC50 [2] [nM]	IC50 [3] [nM]	IC50 [4] [nM]	GI50 [5] [nM]	other results
CCN1CCN(Cc2ccc(NC(=O)COc3ccc(-c4ccc(NC(C)=O)nc4)cc3)cc2C(F)(F)F)CC1	390	5680	33	680	100	IC50 [6]: 170 nM
O=C(CNc1ccc(-c2ccc(NC(=O)C3CC3)nc2)cc1)Nc1ccc(CN2CCNCC2)c(C(F)(F)F)c1	210	510	8	320	80	IC50 [13]: > 20000 nM; IC50 [14]: 1100 nM; solubility thermodynamic at 18 h, 500 µM [15]: 109 µg/mL (≈ 197 µM); IC50 [6]: 100 nM; Papp [16]: 5.53 ×10⁻⁶ cm/s
CCN1CCN(Cc2ccc(NC(=O)CNc3ccc(-c4ccc(NC(C)=O)nc4)cc3)cc2C(F)(F)F)CC1	380	5980	44	320	340	IC50 [13]: > 20000 nM; IC50 [14]: 3200 nM; solubility thermodynamic at 18 h, 500 µM [17]: 0.6 µg/mL (≈ 1.08 µM); IC50 [6]: 90 nM; Papp [16]: 26.2 ×10⁻⁶ cm/s
CC(C)C(=O)Nc1ccc(-c2ccc(NCC(=O)Nc3ccc(CN4CCNCC4)c(C(F)(F)F)c3)cc2)cn1	> 10000	7700	130	860	3300	IC50 [6]: > 10000 nM
CC(=O)Nc1ccc(-c2ccc(NCC(=O)Nc3ccc(CN4CCNCC4)c(C(F)(F)F)c3)cc2)cn1	880	3920	32	200	400	IC50 [13]: > 20000 nM; IC50 [14]: 2400 nM; solubility thermodynamic at 18 h, 500 µM [15]: 132 µg/mL (≈ 250 µM); IC50 [6]: 240 nM; Papp [16]: 1.13 ×10⁻⁶ cm/s
